Assays:
[1] = Drug level in Senna obtusifolia (sicklepod) at growth inhibition I50 level rate measured 7 days post treatment; type: organism-based; conditions: in vivo, read-out: Drug uptake
Method in brief: (§1)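 Greenhouse plants (28/22 °C, 13 h photoperiod) were sprayed with glyphosate at each species' I50 rate, with Tween 20-treated controls. Shoots were cut at 7 DAT and rinsed to remove surface herbicide. Pooled ground tissue (1 g) was water-extracted twice with sonication, acidified, and washed with methylene chloride. Extracts were derivatized with heptafluorobutanol/TFAA (90 °C, 1 h) and measured by GC-MS against derivatized standards, in duplicate.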

Vigna unguiculata [2] = assay: Ratio of compound to AMPA level in Vigna unguiculata (cowpea) at growth inhibition I50 level rate measured 7 days post treatment; type: organism-based; conditions: in vivo, 168 h
Method in brief: (§2)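 Greenhouse plants (28/22 °C, 13 h photoperiod) were sprayed at each species' I50 rate with Tween 20 controls. Shoots were clipped 7 DAT and washed free of surface herbicide. Pooled ground tissue (1 g) was extracted twice with water under sonication. Extracts were derivatized with heptafluorobutanol/trifluoroacetic anhydride (90 °C, 1 h). Glyphosate and AMPA were quantified by GC-MS against derivatized standard curves, in duplicate.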

[3] = Drug level in glyphosate-resistant Glycine max (soybean) at growth inhibition I50 level rate measured 7 days post treatment; type: organism-based; conditions: in vivo, read-out: Drug uptake; method in brief: as §1
Senna occidentalis [4] = assay: Induction of shikimate accumulation in Senna occidentalis (coffee senna) at growth inhibition I50 level rate measured 7 days post treatment (reference value: 277 ug/g tissue); type: functional
Method in brief: (§3)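 Plants were sprayed in the greenhouse at each species' I50 rate, with Tween 20 controls. Shoots were harvested at 7 DAT and rinsed free of surface glyphosate. Shikimic acid was measured by HPLC on a C18 column after 0.45 µm filtration, with 100 µL injected, isocratic 98% H2O (pH 3.0)/2% MeOH, at 1 mL flow.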

Glycine max [5] = assay: Growth inhibition of glyphosate-resistant Glycine max (soybean) measured 7 days post treatment; type: functional
Senna obtusifolia = assay: Growth inhibition of Senna obtusifolia (sicklepod) measured 14 days post treatment
Erigeron canadensis = assay: Induction of shikimate accumulation in Conyza canadensis (horseweed) at growth inhibition I50 level rate measured 7 days post treatment (reference value: 251 ug/g tissue); type: functional; method in brief: as §3
[6] = Drug level in Senna occidentalis (coffee senna) at growth inhibition I50 level rate measured 7 days post treatment; type: organism-based; conditions: in vivo, read-out: Drug uptake; method in brief: as §1
Abutilon theophrasti [7] = assay: Induction of shikimate accumulation in Abutilon theophrasti (velvetleaf) at growth inhibition I50 level rate measured 7 days post treatment (reference value: 2 ug/g tissue); type: functional; method in brief: as §3
Sesbania herbacea [8] = assay: Drug level in Sesbania herbacea assessed as AMPA level at growth inhibition I50 level rate measured 7 days post treatment; type: organism-based; conditions: in vivo, 168 h, BLD = below limit of detection; method in brief: as §1
Lolium multiflorum [9] = assay: Drug level in Lolium multiflorum (Italian ryegrass) assessed as AMPA level at growth inhibition I50 level rate measured 7 days post treatment; type: organism-based; conditions: in vivo, 168 h, BLD = below limit of detection; method in brief: as §1
Sesbania herbacea [10] = assay: Growth inhibition of Sesbania herbacea measured 14 days post treatment
[11] = Drug level in Lolium multiflorum (Italian ryegrass) at growth inhibition I50 level rate measured 7 days post treatment; type: organism-based; conditions: in vivo, read-out: Drug uptake; method in brief: as §1
Lolium multiflorum [12] = assay: Induction of shikimate accumulation in Lolium multiflorum (Italian ryegrass) at growth inhibition I50 level rate measured 7 days post treatment (reference value: 904 ug/g tissue); type: functional; method in brief: as §3
Vigna unguiculata [13] = assay: Induction of shikimate accumulation in Vigna unguiculata (cowpea) at growth inhibition I50 level rate measured 7 days post treatment (reference value: 64 ug/g tissue); type: functional; method in brief: as §3
Zea mays [14] = assay: Induction of shikimate accumulation in glyphosate-resistant Zea mays (maize) at growth inhibition I50 level rate measured 7 days post treatment (reference value: 241 ug/g tissue); type: functional; method in brief: as §3
Senna occidentalis [15] = assay: Drug level in Senna occidentalis (coffee senna) assessed as AMPA level at growth inhibition I50 level rate measured 7 days post treatment; type: organism-based; conditions: in vivo, 168 h; method in brief: as §1
Glycine max [16] = assay: Induction of shikimate accumulation in glyphosate-resistant Glycine max (soybean) at growth inhibition I50 level rate measured 7 days post treatment (reference value: 65 ug/g tissue); type: functional; method in brief: as §3
Glycine max [17] = assay: Ratio of compound to AMPA level in glyphosate-resistant Glycine max (soybean) at growth inhibition I50 level rate measured 7 days post treatment; type: organism-based; conditions: in vivo, 168 h; method in brief: as §2
Lolium multiflorum [18] = assay: Growth inhibition of Lolium multiflorum (Italian ryegrass) measured 7 days post treatment; type: functional
[19] = Drug level in non glyphosate-resistant Zea mays (maize) at growth inhibition I50 level rate measured 7 days post treatment; type: organism-based; conditions: in vivo, read-out: Drug uptake; method in brief: as §1
Zea mays [20] = assay: Drug level in non glyphosate-resistant Zea mays (maize) assessed as AMPA level at growth inhibition I50 level rate measured 7 days post treatment; type: organism-based; conditions: in vivo, 168 h, BLD = below limit of detection; method in brief: as §1
Sesbania herbacea [21] = assay: Induction of shikimate accumulation in Sesbania herbacea at growth inhibition I50 level rate measured 7 days post treatment (reference value: 266 ug/g tissue); type: functional; method in brief: as §3
Glycine max [22] = assay: Induction of shikimate accumulation in non glyphosate-resistant Glycine max (soybean) at growth inhibition I50 level rate measured 7 days post treatment (reference value: 27 ug/g tissue); type: functional; method in brief: as §3
Abutilon theophrasti [23] = assay: Drug level in Abutilon theophrasti (velvetleaf) assessed as AMPA level at growth inhibition I50 level rate measured 7 days post treatment; type: organism-based; conditions: in vivo, 168 h, BLD = below limit of detection; method in brief: as §1
Senna occidentalis [24] = assay: Growth inhibition of Senna occidentalis (coffee senna) measured 14 days post treatment
Desmanthus illinoensis [25] = assay: Ratio of compound to AMPA level in Desmanthus illinoensis (Illinois bundleflower) at growth inhibition I50 level rate measured 7 days post treatment; type: organism-based; conditions: in vivo, 168 h; method in brief: as §2
Desmanthus illinoensis [26] = assay: Induction of shikimate accumulation in Desmanthus illinoensis (Illinois bundleflower) at growth inhibition I50 level rate measured 7 days post treatment (reference value: 21 ug/g tissue); type: functional
[27] = test system: Pueraria montana var. lobata; assay: Induction of shikimate accumulation in Pueraria montana var. lobata ( kudzu) at growth inhibition I50 level rate measured 7 days post treatment (reference value: 188 ug/g tissue); type: functional; method in brief: as §3
[28] = Drug level in Conyza canadensis (horseweed) at growth inhibition I50 level rate measured 7 days post treatment; type: organism-based; conditions: erigeron canadensis, in vivo; read-out: Drug uptake; method in brief: as §1

Question: With `O=C(O)CNCP(=O)(O)O` [GLYPHOSATE] as the compound, how does the concentration at 168 h [1] read?
Answer: 6410 ng/g

Question: What about the Ratio (Vigna unguiculata [2]) of the same compound?
Answer: 6

Question: What about the concentration at 168 h [3] of the same compound?
Answer: 5830 ng/g

Question: And the Activity (Senna occidentalis [4])?
Answer: 686 µg/g

Question: And the I50 (Glycine max [5])?
Answer: 250 gAi/ha

Question: And the I50 (Senna obtusifolia)?
Answer: 252 gAi/ha

Question: And the Activity (Erigeron canadensis)?
Answer: 9101 µg/g

Question: What about the concentration at 168 h [6] of the same compound?
Answer: 5910 ng/g

Question: What about the Activity (Abutilon theophrasti [7]) of the same compound?
Answer: 159 µg/g

Question: And the Drug uptake (Sesbania herbacea [8])?
Answer: BLD

Question: What about the Drug uptake (Lolium multiflorum [9]) of the same compound?
Answer: BLD

Question: And the I50 (Sesbania herbacea [10])?
Answer: 456 gAi/ha

Question: What about the concentration at 168 h [11] of the same compound?
Answer: 7430 ng/g

Question: What about the Activity (Lolium multiflorum [12]) of the same compound?
Answer: 6701 µg/g

Question: And the Activity (Vigna unguiculata [13])?
Answer: 16530 µg/g

Question: What about the Activity (Zea mays [14]) of the same compound?
Answer: 245 µg/g

Question: What about the Drug uptake (Senna occidentalis [15]) of the same compound?
Answer: 287 ng/g

Question: What about the Activity (Glycine max [16]) of the same compound?
Answer: 53 µg/g

Question: What about the Ratio (Glycine max [17]) of the same compound?
Answer: 49

Question: What about the I50 (Lolium multiflorum [18]) of the same compound?
Answer: 220 gAi/ha

Question: And the concentration at 168 h [19]?
Answer: 851 ng/g

Question: And the Drug uptake (Zea mays [20])?
Answer: BLD

Question: What about the Activity (Sesbania herbacea [21]) of the same compound?
Answer: 6828 µg/g

Question: What about the Activity (Glycine max [22]) of the same compound?
Answer: 15251 µg/g

Question: What about the Drug uptake (Abutilon theophrasti [23]) of the same compound?
Answer: BLD

Question: What about the I50 (Senna occidentalis [24]) of the same compound?
Answer: 75 gAi/ha

Question: What about the Ratio (Desmanthus illinoensis [25]) of the same compound?
Answer: 2

Question: And the Activity (Desmanthus illinoensis [26])?
Answer: 668 µg/g

Question: What about the Activity [27] of the same compound?
Answer: 8915 µg/g

Question: What about the concentration at 168 h [28] of the same compound?
Answer: 26300 ng/g
